Calls of active or inactive are those of the source. The rule behind the calls is not given here.
How the values were obtained:
L02 = assay: Cytotoxicity against human LO2 cells after 72 hrs by MTT assay; assay type: functional, cell-based; conditions: L02, 72 h
Method in brief: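 Cells grown in DMEM with 10% heat-inactivated FBS, penicillin/streptomycin, 37 °C, 5% CO2. Seeded at 10^4 cells/mL overnight, then exposed to a range of compound concentrations for 72 h; 0.1% DMSO negative control. MTT (5 mg/mL stock) added, absorbance read at 570 nm; percent inhibition from three independent experiments, mean ± SD.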

Homo sapiens = species on record: Homo sapiens; assay: Selectivity ratio of IC50 for HDAC1 (unknown origin) to IC50 for human HDAC6
Method in brief: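 Recombinant human HDAC1, 3, 6 and 8 (fluorimetric kit) incubated with compound over a range of concentrations and Boc-Lys(Ac)-AMC substrate at 37 °C for 60 min. Reaction quenched with lysine developer; after 30 min, fluorescence read at ex 355/em 460 nm. Inhibition taken relative to control and IC50 fitted; ratios built from these IC50s.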

[1] = Inhibition of PI3K/AKT/mTOR signaling in human Bel7402 cells assessed as reduction in mTOR phosphorylation after 24 to 72 hrs by Western blot analysis; assay type: cell-based
Method in brief: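 Bel7402 cells (1.5 × 10^5/mL) exposed to compound at 1.0 and 2.5 μM for 24 or 72 h. Lysates (0.05 mg/lane) separated on 12% SDS-PAGE and blotted to nitrocellulose. Probed for total Akt, phospho-Akt (Ser473), total mTOR and phospho-mTOR, HRP secondary, chemiluminescent detection. Quantified from three separate assays, mean ± SD.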

Bel-7402 [2] = assay: Induction of autophagy in human Bel7402 cells assessed as accumulation of autophagic vacuoles at 5 uM after 24 hrs by acridine orange staining based fluorescence microscopic method; assay type: functional, cell-based
Method in brief: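 Bel7402 cells (10 000) cultured overnight, then exposed to compound at 1.0 or 5.0 μM, or vehicle. Stained with 1 mg/mL acridine orange for 15−20 min, then dye removed. Red versus green fluorescence viewed by fluorescence microscopy at 400×. Representative images from three independent experiments.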

Histone deacetylase 3 = Histone deacetylase 3 (Homo sapiens, UniProt O15379); assay: Inhibition of human HDAC3 using Boc-Lys (Ac)-AMC as substrate incubated for 60 mins by fluorimetric assay
Histone deacetylase 3, sequence (O15379 whole entry): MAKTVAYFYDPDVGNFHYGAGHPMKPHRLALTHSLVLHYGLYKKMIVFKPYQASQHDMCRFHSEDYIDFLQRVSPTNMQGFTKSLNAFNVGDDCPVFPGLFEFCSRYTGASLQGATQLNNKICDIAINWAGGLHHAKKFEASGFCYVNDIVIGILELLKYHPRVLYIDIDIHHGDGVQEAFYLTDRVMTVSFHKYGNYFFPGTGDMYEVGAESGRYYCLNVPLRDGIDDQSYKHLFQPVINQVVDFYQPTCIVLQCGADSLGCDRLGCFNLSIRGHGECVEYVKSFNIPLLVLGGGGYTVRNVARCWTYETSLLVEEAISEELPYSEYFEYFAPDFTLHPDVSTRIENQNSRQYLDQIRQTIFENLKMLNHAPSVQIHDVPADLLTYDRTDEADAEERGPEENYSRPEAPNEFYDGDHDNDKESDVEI

Bel-7402 [3] = assay: Antiproliferative activity against human Bel7402 cells after 72 hrs by MTT assay; assay type: functional, cell-based; conditions: Bel-7402, 72 h
Bel-7402 [4] = assay: Induction of apoptosis in human Bel7402 cells assessed as increase in Bax expression after 72 hrs by Western blot analysis; assay type: functional, cell-based
Method in brief: (§1)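 Subconfluent Bel7402 cells (1.5 × 10^5/mL) exposed to vehicle or compound for 72 h, then lysed. Lysates (0.05 mg/lane) run on 12% SDS-PAGE, transferred to nitrocellulose, blocked in 5% nonfat milk. Probed for Bax, Bcl-2, cleaved caspase-3 and cleaved PARP, with HRP secondary and chemiluminescence. Levels normalized to β-actin; three separate assays, mean ± SD.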

Bel-7402 [5] = assay: Induction of apoptosis in human Bel7402 cells assessed as increase in cleaved PARP level at 5 uM after 72 hrs by Western blot analysis; assay type: functional, cell-based; method in brief: as §1
Bel-7402 [6] = assay: Induction of autophagy in human Bel7402 cells assessed as downregulation of p62 level at 1 to 5 uM after 24 to 72 hrs by Western blot analysis; assay type: functional, cell-based
Method in brief: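 Bel7402 cells (1.5 × 10^5/mL) exposed to compound at indicated doses, or vehicle, for 24 or 72 h. Lysates (0.05 mg/lane) separated on 12% SDS-PAGE, blotted to nitrocellulose, blocked in 5% milk. Probed with anti-LC3, anti-p62 and anti-beclin-1, HRP secondary, chemiluminescent detection. Levels quantified relative to β-actin; three separate assays, mean ± SD.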

Bel-7402 [7] = assay: Induction of apoptosis in human Bel7402 cells assessed as increase in cleaved caspase-3 level at 5 uM after 72 hrs by Western blot analysis; assay type: functional, cell-based; method in brief: as §1
Bel-7402 [8] = assay: Induction of apoptosis in human Bel7402 cells assessed as increase in cleaved PARP level at 1 uM after 72 hrs by Western blot analysis; assay type: functional, cell-based; method in brief: as §1
[9] = molecular target: T1, Protein deacetylase HDAC6 (Homo sapiens, UniProt Q9UBN7); assay: Inhibition of human HDAC6 using Boc-Lys (Ac)-AMC as substrate incubated for 60 mins by fluorimetric assay
T1 sequence (Q9UBN7 whole entry): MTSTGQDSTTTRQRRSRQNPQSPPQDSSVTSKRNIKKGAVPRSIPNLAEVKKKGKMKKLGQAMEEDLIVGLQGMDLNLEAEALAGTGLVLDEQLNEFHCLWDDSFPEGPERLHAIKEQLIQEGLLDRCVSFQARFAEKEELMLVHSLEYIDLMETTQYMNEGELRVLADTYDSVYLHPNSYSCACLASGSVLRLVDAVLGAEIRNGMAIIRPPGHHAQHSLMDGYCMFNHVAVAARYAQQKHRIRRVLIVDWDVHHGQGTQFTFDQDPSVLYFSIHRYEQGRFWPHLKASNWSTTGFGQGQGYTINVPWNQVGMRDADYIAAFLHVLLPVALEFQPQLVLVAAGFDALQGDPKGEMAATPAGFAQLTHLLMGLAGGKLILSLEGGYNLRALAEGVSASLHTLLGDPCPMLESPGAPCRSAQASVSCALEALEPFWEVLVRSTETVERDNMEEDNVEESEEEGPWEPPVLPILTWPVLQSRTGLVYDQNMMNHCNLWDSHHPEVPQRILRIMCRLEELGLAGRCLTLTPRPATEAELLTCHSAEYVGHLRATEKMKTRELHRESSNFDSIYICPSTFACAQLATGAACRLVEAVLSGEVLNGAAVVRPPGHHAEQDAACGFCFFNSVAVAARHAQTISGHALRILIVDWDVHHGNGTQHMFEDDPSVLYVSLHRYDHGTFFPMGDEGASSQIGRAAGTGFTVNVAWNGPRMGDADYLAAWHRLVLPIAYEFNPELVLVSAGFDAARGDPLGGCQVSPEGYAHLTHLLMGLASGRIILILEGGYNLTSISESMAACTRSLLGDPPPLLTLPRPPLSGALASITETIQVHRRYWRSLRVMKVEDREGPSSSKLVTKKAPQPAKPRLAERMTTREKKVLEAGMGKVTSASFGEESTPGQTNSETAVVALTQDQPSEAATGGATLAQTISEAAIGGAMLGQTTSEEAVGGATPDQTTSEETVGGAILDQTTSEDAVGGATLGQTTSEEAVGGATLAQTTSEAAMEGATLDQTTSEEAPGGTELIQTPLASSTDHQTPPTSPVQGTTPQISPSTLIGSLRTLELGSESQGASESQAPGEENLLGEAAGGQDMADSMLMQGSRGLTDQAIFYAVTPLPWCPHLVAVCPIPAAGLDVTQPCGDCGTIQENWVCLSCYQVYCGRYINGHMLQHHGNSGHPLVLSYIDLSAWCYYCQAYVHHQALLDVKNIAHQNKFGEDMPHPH

Huh-7 = assay: Antiproliferative activity against human HuH7 cells after 72 hrs by MTT assay; assay type: functional, cell-based; conditions: Huh-7, 72 h
SMMC-7721 = assay: Antiproliferative activity against human SMMC7721 cells after 72 hrs by MTT assay; assay type: functional, cell-based; conditions: SMMC-7721, 72 h

Ratio IC50 (Homo sapiens): 2
IC50 (Histone deacetylase 3): 148 nM
IC50 (Bel-7402 [3]): 1000 nM
IC50 [9]: 13 nM
IC50 (Huh-7): 1100 nM
IC50 (SMMC-7721): 2900 nM
Structure (SMILES): COc1ccc(-c2nc(NCCCOc3ccc(/C=C/C(=O)NO)cc3OC)cc3c2[nH]c2ccccc23)cc1
IC50 (L02): > 25000 nM
inhibition [1]: Dose-dependent effect
Activity (Bel-7402 [2]): Active
Activity (Bel-7402 [4]): Dose-dependent effect
Activity (Bel-7402 [5]): Active
Activity (Bel-7402 [6]): Active
Activity (Bel-7402 [7]): Active
Activity (Bel-7402 [8]): Active

— ChEMBL document CHEMBL4376807, “Hydroxamic Acid Derivatives of β-Carboline/Hydroxycinnamic Acid Hybrids Inducing Apoptosis and Autophagy through the PI3K/Akt/mTOR Pathways” (J Nat Prod, 2019)
